Assay results: ChEMBL document CHEMBL4049410, “Novel benzimidazolyl tetrahydroprotoberberines: Design, synthesis, antimicrobial evaluation and multi-targeting exploration” (2017)
Values after ≈ are worked out from the molar mass of the structure shown.

Assays:
[1] = system: Proteus vulgaris; test: Antibacterial activity against Bacillus proteus ATCC 13315 after 24 hrs by two-fold serial dilution assay; format: functional
Summary of the method: (§1)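 Twofold serial broth dilution following NCCLS guidance, with Chloromycin, Norfloxacin and Fluconazole as positive controls. MIC in μM is the lowest concentration giving complete inhibition of visible bacterial or fungal growth.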

[2] = system: Shigella dysenteriae; test: Antibacterial activity against Shigella dysenteriae after 24 hrs by two-fold serial dilution assay; format: functional
[3] = system: Staphylococcus aureus; test: Antibacterial activity against methicillin-resistant Staphylococcus aureus N315 after 24 hrs by two-fold serial dilution assay; format: functional
[4] = system: Cyberlindnera jadinii; test: Antifungal activity against Candida utilis after 24 hrs by two-fold serial dilution assay; format: functional; summary of the method: as §1
[5] = system: Pseudomonas aeruginosa; test: Antibacterial activity against Pseudomonas aeruginosa after 24 hrs by two-fold serial dilution assay; format: functional; summary of the method: as §1
[6] = system: Bacillus subtilis; test: Antibacterial activity against Bacillus subtilis after 24 hrs by two-fold serial dilution assay; format: functional; summary of the method: as §1
[7] = system: Escherichia coli; test: Antibacterial activity against Escherichia coli JM109 after 24 hrs by two-fold serial dilution assay; format: functional; summary of the method: as §1
[8] = system: Aspergillus flavus; test: Antifungal activity against Aspergillus flavus after 24 hrs by two-fold serial dilution assay; format: functional; summary of the method: as §1
[9] = system: Pichia norvegensis; test: Antifungal activity against Candida mycoderma after 24 hrs by two-fold serial dilution assay; format: functional; summary of the method: as §1
[10] = system: Micrococcus luteus; test: Antibacterial activity against Micrococcus luteus ATCC 4698 after 24 hrs by two-fold serial dilution assay; format: functional, NCTC 2665; summary of the method: as §1
[11] = system: Candida albicans; test: Antifungal activity against Candida albicans ATCC 76615 after 24 hrs by two-fold serial dilution assay; format: functional; summary of the method: as §1
[12] = system: Escherichia coli; test: Antibacterial activity against Escherichia coli DH52 after 24 hrs by two-fold serial dilution assay; format: functional; summary of the method: as §1
[13] = system: Salmonella typhi; test: Antibacterial activity against Bacillus typhi after 24 hrs by two-fold serial dilution assay; format: functional, Salmonella enterica subsp. enterica serovar Typhi
[14] = system: Saccharomyces cerevisiae; test: Antifungal activity against Saccharomyces cerevisiae after 24 hrs by two-fold serial dilution assay; format: functional; summary of the method: as §1
[15] = system: Staphylococcus aureus; test: Antibacterial activity against Staphylococcus aureus ATCC 25923 after 24 hrs by two-fold serial dilution assay; format: functional; summary of the method: as §1
[16] = Proteus vulgaris, ATCC 13315, 24 h, read-out: MIC
[17] = Shigella dysenteriae, 24 h, read-out: MIC
[18] = Staphylococcus aureus, N315, 24 h, read-out: MIC
[19] = Williopsis jadinii, 24 h, read-out: MIC
[20] = Pseudomonas aeruginosa, 24 h, read-out: MIC
[21] = Bacillus subtilis, 24 h, read-out: MIC
[22] = Escherichia coli, JM109, 24 h, read-out: MIC
[23] = Aspergillus flavus, 24 h, read-out: MIC
[24] = Pichia norvegensis, 24 h, read-out: MIC
[25] = Micrococcus luteus, NCTC 2665, 24 h, read-out: MIC
[26] = Candida albicans, ATCC 76615, 24 h, read-out: MIC
[27] = Escherichia coli, DH52, 24 h, read-out: MIC
[28] = Salmonella enterica, 24 h, read-out: MIC
[29] = Saccharomyces cerevisiae, 24 h, read-out: MIC
[30] = Staphylococcus aureus, ATCC 25923, 24 h, read-out: MIC

Row | SMILES | MIC [1, 16] [µM] | MIC [2, 17] [µM] | MIC [3, 18] [µM] | MIC [4, 19] [µM] | MIC [5, 20] [µM] | MIC [6, 21] [µM] | MIC [7, 22] [µM] | MIC [9, 24] [µM] | MIC [11, 26] [µM] | MIC [12, 27] [µM] | MIC [14, 29] [µM] | MIC [15, 30] [µM] | MIC [1] [µM] | MIC [4] [µM] | MIC [5] [µM] | MIC [6] [µM] | MIC [7] [µM] | MIC [8] [µM] | MIC [10] [µM] | MIC [12] [µM] | other results
1 | COc1cc(-c2nc3ccccc3[nH]2)c2c(c1O)CN1CCc3cc4c(cc3C1C2)OCO4 (stereo not drawn) | 242 (≈ 107 µg/mL) | 96.7 (≈ 42.7 µg/mL) | 121 (≈ 53.3 µg/mL) | 242 (≈ 107 µg/mL) | 145 (≈ 64 µg/mL) | 48.3 (≈ 21.3 µg/mL) | 60.4 (≈ 26.7 µg/mL) | 60.4 (≈ 26.7 µg/mL) | 483 (≈ 213 µg/mL) | 96.7 (≈ 42.7 µg/mL) | 48.3 (≈ 21.3 µg/mL) | 580 (≈ 256 µg/mL) | – | – | – | – | – | – | – | – | MIC [8, 23]: 72.5 µM (≈ 32 µg/mL); MIC [10, 25]: 242 µM (≈ 107 µg/mL); MIC [13, 28]: 48.3 µM (≈ 21.3 µg/mL)
2 | COc1cc(-c2nc3ccccc3n2CCCCCCn2c3ccccc3c3ccccc32)c2c(c1O)CN1CCc3cc4c(cc3C1C2)OCO4.Cl (stereo not drawn) | – | – | – | – | – | – | – | – | – | – | – | – | 88 | 469.3 | 469.3 | 704 | 469.3 | 293.3 | 293.3 | 88 | MIC [2]: 146.7 µM; MIC [3]: 586.7 µM; MIC [9]: 352 µM; MIC [11]: 176 µM; MIC [13]: 73.3 µM; MIC [14]: 469.3 µM; MIC [15]: 146.7 µM
3 | COc1cc(-c2nc3ccccc3n2Cc2ccc(Cl)cc2)c2c(c1O)CN1CCc3cc4c(cc3C1C2)OCO4.Cl (stereo not drawn) | – | – | – | – | – | – | – | – | – | – | – | – | 535.9 | 535.9 | 535.9 | 134 | 535.9 | 669.8 | 535.9 | 669.8 | MIC [9]: 267.9 µM; MIC [11]: 401.9 µM; MIC [13]: 201 µM; MIC [14]: 803.8 µM; MIC [15]: 267.9 µM
4 | COc1cc(-c2nc3ccccc3n2Cc2cccc(F)c2)c2c(c1O)CN1CCc3cc4c(cc3C1C2)OCO4 (stereo not drawn) | – | 116 (≈ 64 µg/mL) | – | – | – | – | – | 48.5 (≈ 26.7 µg/mL) | 48.5 (≈ 26.7 µg/mL) | – | 24.3 (≈ 13.4 µg/mL) | 48.5 (≈ 26.7 µg/mL) | 38.8 (≈ 21.3 µg/mL) | 48.5 (≈ 26.7 µg/mL) | 48.5 (≈ 26.7 µg/mL) | 19.4 (≈ 10.7 µg/mL) | 29.1 (≈ 16 µg/mL) | 24.3 (≈ 13.4 µg/mL) | 19.4 (≈ 10.7 µg/mL) | 38.8 (≈ 21.3 µg/mL) | MIC [3]: 12.2 µM (≈ 6.71 µg/mL)
5 | COc1cc(-c2nc3ccccc3n2Cc2cccc(Cl)c2)c2c(c1O)CN1CCc3cc4c(cc3C1C2)OCO4 (stereo not drawn) | 47.1 (≈ 26.7 µg/mL) | 23.6 (≈ 13.4 µg/mL) | 56.5 (≈ 32 µg/mL) | 9.4 (≈ 5.32 µg/mL) | 28.3 (≈ 16 µg/mL) | 47.1 (≈ 26.7 µg/mL) | 4.7 (≈ 2.66 µg/mL) | 18.9 (≈ 10.7 µg/mL) | 37.7 (≈ 21.3 µg/mL) | 75.4 (≈ 42.7 µg/mL) | 47.1 (≈ 26.7 µg/mL) | 23.6 (≈ 13.4 µg/mL) | – | – | – | – | – | – | – | – | MIC [8, 23]: 18.9 µM (≈ 10.7 µg/mL); MIC [10, 25]: 28.3 µM (≈ 16 µg/mL); MIC [13, 28]: 4.7 µM (≈ 2.66 µg/mL)
6 | COc1cc(-c2nc3ccccc3n2Cc2ccc(F)cc2)c2c(c1O)CN1CCc3cc4c(cc3C1C2)OCO4 (stereo not drawn) | – | – | – | – | – | – | – | – | – | 100 (≈ 55.1 µg/mL) | 20.1 (≈ 11 µg/mL) | 60.2 (≈ 33.1 µg/mL) | 25.1 (≈ 13.8 µg/mL) | 60.2 (≈ 33.1 µg/mL) | 25.1 (≈ 13.8 µg/mL) | 20.1 (≈ 11 µg/mL) | 25.1 (≈ 13.8 µg/mL) | 50.2 (≈ 27.6 µg/mL) | 40.1 (≈ 22 µg/mL) | – | MIC [9]: 25.1 µM (≈ 13.8 µg/mL); MIC [11]: 25.1 µM (≈ 13.8 µg/mL)
7 | COc1cc(-c2nc3ccccc3n2CCCCCCn2c3ccccc3c3ccccc32)c2c(c1O)CN1CCc3cc4c(cc3C1C2)OCO4 (stereo not drawn) | – | – | 618 (≈ 427 µg/mL) | 618 (≈ 427 µg/mL) | 741 (≈ 512 µg/mL) | 741 (≈ 512 µg/mL) | 618 (≈ 427 µg/mL) | 618 (≈ 427 µg/mL) | 247 (≈ 171 µg/mL) | – | 741 (≈ 512 µg/mL) | – | 617.6 (≈ 427 µg/mL) | – | – | – | – | 617.6 (≈ 427 µg/mL) | 741.1 (≈ 512 µg/mL) | 617.6 (≈ 427 µg/mL) | –
8 | COc1cc(-c2nc3ccccc3n2Cc2ccccc2Cl)c2c(c1O)CN1CCc3cc4c(cc3C1C2)OCO4 (stereo not drawn) | 47.1 (≈ 26.7 µg/mL) | 28.3 (≈ 16 µg/mL) | 23.6 (≈ 13.4 µg/mL) | 18.9 (≈ 10.7 µg/mL) | 23.6 (≈ 13.4 µg/mL) | 188 (≈ 107 µg/mL) | 4.7 (≈ 2.66 µg/mL) | 47.1 (≈ 26.7 µg/mL) | 56.5 (≈ 32 µg/mL) | 23.6 (≈ 13.4 µg/mL) | 23.6 (≈ 13.4 µg/mL) | 9.4 (≈ 5.32 µg/mL) | – | – | – | – | – | – | – | – | MIC [8, 23]: 11.8 µM (≈ 6.68 µg/mL); MIC [10, 25]: 23.6 µM (≈ 13.4 µg/mL); MIC [13, 28]: 37.7 µM (≈ 21.3 µg/mL)
9 | COc1cc(-c2nc3ccccc3n2Cc2ccccc2F)c2c(c1O)CN1CCc3cc4c(cc3C1C2)OCO4 (stereo not drawn) | 38.8 (≈ 21.3 µg/mL) | 48.5 (≈ 26.7 µg/mL) | 24.3 (≈ 13.4 µg/mL) | 9.7 (≈ 5.33 µg/mL) | 58.2 (≈ 32 µg/mL) | 48.5 (≈ 26.7 µg/mL) | 29.1 (≈ 16 µg/mL) | 19.4 (≈ 10.7 µg/mL) | 24.3 (≈ 13.4 µg/mL) | 38.8 (≈ 21.3 µg/mL) | 58.2 (≈ 32 µg/mL) | – | – | – | – | – | – | 24.3 (≈ 13.4 µg/mL) | – | – | MIC [10, 25]: 29.1 µM (≈ 16 µg/mL); MIC [15]: 58.2 µM (≈ 32 µg/mL)
10 | COc1cc(-c2nc3ccccc3n2Cc2ccccc2F)c2c(c1O)CN1CCc3cc4c(cc3C1C2)OCO4.Cl (stereo not drawn) | – | – | – | – | – | – | – | – | – | – | – | – | 20.9 | 12.6 | 67 | 33.5 | 20.9 | 803.8 | 20.9 | 20.9 | MIC [2]: 50.2 µM; MIC [9]: 10.5 µM; MIC [11]: 20.9 µM; MIC [13]: 6.3 µM; MIC [14]: 83.8 µM
